Values after ≈ are worked out from the molar mass of the structure shown.
Key:
Format in all cases: functional, Salmonella enterica subsp. enterica serovar Enteritidis
Salmonella enteritidis [1] = assay: Antimicrobial activity against marA::aph-deficient ciprofloxacin-resistant Salmonella enterica serovar enteritidis isolate 104-cip harboring gyrA D87Y,S83F mutant gene by Etest
In short: (§1)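 Deletions (acrB, marA, soxS or ramA) were moved from SL1344 mutants into the isolates by P22 phage transduction. Transductants were selected on LB agar with 50 µg/ml kanamycin, and insertion of the kanamycin resistance gene was confirmed by PCR. MICs were then determined by Etest.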

Salmonella enteritidis [2] = assay: Antimicrobial activity against Salmonella enterica serovar enteritidis isolate 5408 harboring gyrA gene by Etest
Salmonella enteritidis [3] = assay: Antimicrobial activity against acrB::aph-deficient Salmonella enterica serovar enteritidis isolate 5408 harboring gyrA D87Y mutant gene by Etest; in short: as §1
Salmonella enteritidis [4] = assay: Antimicrobial activity against ciprofloxacin-resistant Salmonella enterica serovar enteritidis isolate 5408-cip harboring gyrA gene, gyrB E466D, parE V461G mutant gene by Etest
In short: (§2)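 Wild-type alleles of the target genes were carried on plasmids and introduced into the ciprofloxacin-selected mutants by electrotransformation. Transformants were selected on LB agar with 50 µg/ml kanamycin at 37°C overnight. Quinolone MICs of the transformants were read by Etest strips alongside those of the parent and mutant strains.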

Salmonella enteritidis [5] = assay: Antimicrobial activity against ciprofloxacin-resistant Salmonella enterica serovar enteritidis isolate 5408-cip harboring gyrB gene gyrA D87Y, parE V461G mutant gene by Etest; in short: as §2
Salmonella enteritidis [6] = assay: Antimicrobial activity against ciprofloxacin-resistant Salmonella enterica serovar enteritidis isolate 5408-cip harboring parE gene gyrA D87Y, gyrB E466D mutant gene by Etest; in short: as §2
Salmonella enteritidis [7] = assay: Antimicrobial activity against acrB::aph-deficient ciprofloxacin-resistant Salmonella enterica serovar enteritidis isolate 5408-cip harboring gyrA D87Y, gyrB E466D, parE V461G mutant gene by Etest; in short: as §1
Salmonella enteritidis [8] = assay: Antimicrobial activity against ramA::aph-deficient ciprofloxacin-resistant Salmonella enterica serovar enteritidis isolate 5408-cip harboring gyrA D87Y, gyrB E466D, parE V461G mutant gene by Etest; in short: as §1
Salmonella enteritidis [9] = assay: Antimicrobial activity against Salmonella enterica serovar enteritidis isolate CUH48 by Etest
Salmonella enteritidis [10] = assay: Antimicrobial activity against Salmonella enterica serovar enteritidis isolate CUH52 by Etest
Salmonella enteritidis [11] = assay: Antimicrobial activity against Salmonella enterica serovar enteritidis isolate NCTC 13349 by Etest
Salmonella enteritidis [12] = assay: Antimicrobial activity against Salmonella enterica serovar enteritidis isolate 54 harboring gyrA D87Y mutant gene by Etest
Salmonella enteritidis [13] = assay: Antimicrobial activity against Salmonella enterica serovar enteritidis isolate 58 harboring gyrA D87Y mutant gene by Etest
Salmonella enteritidis [14] = assay: Antimicrobial activity against Salmonella enterica serovar enteritidis isolate 51 harboring gyrA D87Y mutant gene by Etest
Salmonella enteritidis [15] = assay: Antimicrobial activity against Salmonella enterica serovar enteritidis isolate CUH60 harboring gyrA D87Y mutant gene by Etest
Salmonella enteritidis [16] = assay: Antimicrobial activity against Salmonella enterica serovar enteritidis isolate 4931 harboring gyrA D87Y mutant gene by Etest
Salmonella enteritidis [17] = assay: Antimicrobial activity against Salmonella enterica serovar enteritidis isolate 104 harboring gyrA D87Y mutant gene by Etest
Salmonella enteritidis [18] = assay: Antimicrobial activity against ciprofloxacin-resistant Salmonella enterica serovar enteritidis isolate 5408-cip harboring gyrA D87Y, gyrB E466D, parE V461G mutant gene by Etest
Salmonella enteritidis [19] = assay: Antimicrobial activity against Salmonella enterica serovar enteritidis isolate 5408 harboring gyrA D87Y mutant gene by Etest
Salmonella enteritidis [20] = assay: Antimicrobial activity against Salmonella enterica serovar enteritidis isolate 104-cip harboring gyrA D87Y,S83F mutant gene by Etest
Salmonella enteritidis [21] = assay: Antimicrobial activity against acrB::aph-deficient Salmonella enterica serovar enteritidis isolate 51 harboring gyrA D87Y mutant gene by Etest; in short: as §1
Salmonella enteritidis [22] = assay: Antimicrobial activity against acrB::aph-deficient Salmonella enterica serovar enteritidis isolate CUH60 harboring gyrA D87Y mutant gene by Etest; in short: as §1
Salmonella enteritidis [23] = assay: Antimicrobial activity against acrB::aph-deficient Salmonella enterica serovar enteritidis isolate 4931 harboring gyrA D87Y mutant gene by Etest; in short: as §1
Salmonella enteritidis [24] = assay: Antimicrobial activity against Salmonella enterica serovar enteritidis isolate 104 harboring gyrA gene by Etest
Salmonella enteritidis [25] = assay: Antimicrobial activity against acrB::aph-deficient Salmonella enterica serovar enteritidis isolate 104 harboring gyrA D87Y mutant gene by Etest; in short: as §1
Salmonella enteritidis [26] = assay: Antimicrobial activity against ciprofloxacin-resistant Salmonella enterica serovar enteritidis isolate 104-cip harboring gyrA gene by Etest; in short: as §2
Salmonella enteritidis [27] = assay: Antimicrobial activity against acrB::aph-deficient ciprofloxacin-resistant Salmonella enterica serovar enteritidis isolate 104-cip harboring gyrA D87Y,S83F mutant gene by Etest; in short: as §1
Salmonella enteritidis [28] = assay: Antimicrobial activity against soxS::aph-deficient ciprofloxacin-resistant Salmonella enterica serovar enteritidis isolate 104-cip harboring gyrA D87Y,S83F mutant gene by Etest; in short: as §1

## CCn1cc(C(=O)O)c(=O)c2ccc(C)nc21 [NALIDIXIC ACID]
Salmonella enteritidis [1]
  MIC: > 256 µg/mL
Salmonella enteritidis [2]
  MIC: 4 µg/mL (≈ 17.2 µM)
Salmonella enteritidis [3]
  MIC: 32 µg/mL (≈ 138 µM)
Salmonella enteritidis [4]
  MIC: > 256 µg/mL
Salmonella enteritidis [5]
  MIC: > 256 µg/mL
Salmonella enteritidis [6]
  MIC: > 256 µg/mL
Salmonella enteritidis [7]
  MIC: > 256 µg/mL
Salmonella enteritidis [8]
  MIC: > 256 µg/mL
Salmonella enteritidis [9]
  MIC: 6 µg/mL (≈ 25.8 µM)
Salmonella enteritidis [10]
  MIC: 3 µg/mL (≈ 12.9 µM)
Salmonella enteritidis [11]
  MIC: 8 µg/mL (≈ 34.4 µM)
Salmonella enteritidis [12]
  MIC: > 256 µg/mL
Salmonella enteritidis [13]
  MIC: > 256 µg/mL
Salmonella enteritidis [14]
  MIC: > 256 µg/mL
Salmonella enteritidis [15]
  MIC: > 256 µg/mL
Salmonella enteritidis [16]
  MIC: > 256 µg/mL
Salmonella enteritidis [17]
  MIC: > 256 µg/mL
Salmonella enteritidis [18]
  MIC: > 256 µg/mL
Salmonella enteritidis [19]
  MIC: > 256 µg/mL
Salmonella enteritidis [20]
  MIC: > 256 µg/mL
Salmonella enteritidis [21]
  MIC: 32 µg/mL (≈ 138 µM)
Salmonella enteritidis [22]
  MIC: 24 µg/mL (≈ 103 µM)
Salmonella enteritidis [23]
  MIC: 32 µg/mL (≈ 138 µM)
Salmonella enteritidis [24]
  MIC: 4 µg/mL (≈ 17.2 µM)
Salmonella enteritidis [25]
  MIC: 32 µg/mL (≈ 138 µM)
Salmonella enteritidis [26]
  MIC: 8 µg/mL (≈ 34.4 µM)
Salmonella enteritidis [27]
  MIC: > 256 µg/mL
Salmonella enteritidis [28]
  MIC: > 256 µg/mL

Reference: ChEMBL document CHEMBL1629649, “Multiple regulatory pathways associated with high-level ciprofloxacin and multidrug resistance in Salmonella enterica serovar enteritidis: involvement of RamA and other global regulators” (2009)
